Among the data in ChEMBL document CHEMBL1124248, “Preparation and antischistosomal and antitumor activity of hycanthone and some of its congeners. Evidence for the mode of action of hycanthone” (1988) are Effect, T/C and Control values, retold here.

Several values for one entry are separate records, joined by “and”; a condition that tells them apart may be missing. Equal values may be shown once.

What all share (format): functional
The test system of experiment [1] is Schistosoma mansoni. Nature of the experiment: Day 50% survival of worms in culture of HC sensitive Schistosoma mansoni.
For experiment [2], the system named is Mus musculus. In words: In vivo antitumor activity against p-388 lymphocytic leukemia in mice at 3.12 mg/kg. A digest of the protocol:
(§1)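 Murine P388 lymphocytic leukemia model tested by the National Cancer Institute. Compound given once daily for 9 days; activity expressed as T/C.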

The subject of experiment [3] is Mus musculus. In words: In vivo antitumor activity against p-388 lymphocytic leukemia in mice at 12.5 mg/kg. A digest of the protocol: as §1
Experiment [4] deals with Schistosoma mansoni. Nature of the experiment: Incorporation of 1.1 M *10e6 [3H]uridine in hycanthone(HC) resistant Schistosoma mansoni. The gist of the method: (§2)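 Adult HC-resistant S. mansoni were treated in vitro, and [3H]uridine incorporation by the worms was measured. Values are % of control. Concentrations are given in M × 10^6.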
The subject of experiment [5] is Schistosoma mansoni. Nature of the experiment: Incorporation of 1.1 M *10e6 [3H]uridine in hycanthone(HC) sensitive Schistosoma mansoni.
Experiment [6] relates to Mus musculus. In words: In vivo antitumor activity against p-388 lymphocytic leukemia in mice at 6.25 mg/kg. The gist of the method:
as §1

Experiment [7] relates to Mus musculus. Nature of the experiment: In vivo antitumor activity against p-388 lymphocytic leukemia in mice at 25 mg/kg. The gist of the method: as §1
Experiment [8] concerns Schistosoma mansoni. In words: Incorporation of 5.5M*10e6 [3H]uridine in hycanthone(HC) sensitive Schistosoma mansoni.
The subject of experiment [9] is Schistosoma mansoni. In words: Incorporation of 5.5 M*10e6 [3H]uridine in hycanthone(HC) resistant Schistosoma mansoni. A digest of the protocol:
as §2

The test system of experiment [10] is Schistosoma mansoni. In words: Incorporation of 1.2 M *10e6 [3H]uridine in hycanthone(HC) resistant Schistosoma mansoni. A digest of the protocol: as §2
Experiment [11] has as its system Mus musculus. In words: In vivo antitumor activity against p-388 lymphocytic leukemia in mice at 2.5 mg/kg. A digest of the protocol: as §1
The test system of experiment [12] is Schistosoma mansoni. Nature of the experiment: Incorporation of 6M*10e6 [3H]uridine in hycanthone(HC) sensitive Schistosoma mansoni.
Experiment [13] concerns Mus musculus. In words: In vivo antitumor activity against p-388 lymphocytic leukemia in mice at 10 mg/kg. The gist of the method:
as §1

The subject of experiment [14] is Mus musculus. Nature of the experiment: In vivo antitumor activity against p-388 lymphocytic leukemia in mice at 5 mg/kg. A digest of the protocol:
as §1

Experiment [15] has as its system Schistosoma mansoni. In words: Day 50% survival of worms in culture of HC resistant Schistosoma mansoni. The gist of the method: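 Adult HC-resistant S. mansoni were exposed in vitro and kept in culture. The value is the day by which 50% of worms were dead. Cultures were ended at different times in different experiments. Concentrations are given in M × 10^6.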

Experiment [16] deals with Schistosoma mansoni. In words: Incorporation of 6M*10e6 [3H]uridine in hycanthone(HC) resistant Schistosoma mansoni. A digest of the protocol: as §2
Experiment [17] has as its system Schistosoma mansoni. In words: Incorporation of 1.2 M *10e6 [3H]uridine in hycanthone(HC) sensitive Schistosoma mansoni.
Experiment [18] deals with Mus musculus. In words: In vivo antitumor activity against p-388 lymphocytic leukemia in mice at 20 mg/kg. A digest of the protocol: as §1

By T/C is commonly meant the ratio of treated to control. Compound `CCCCNC(=O)OCc1ccc(NCCN(CC)CC)c2c(=O)c3ccccc3sc12` showed an Effect in the experiment with Schistosoma mansoni [1] above 12 days. The T/C with Mus musculus [2] was 119%; with Mus musculus [3] it was 104%; in the experiment with Mus musculus [6] it was 135%; with Mus musculus [7], 129%. Besides, the Control with Schistosoma mansoni [4] turned out to be 100%; in the experiment with Schistosoma mansoni [5], 34%; with Schistosoma mansoni [8] it was 31%; in the experiment on Schistosoma mansoni [9], 100%.
With `CCN(CC)CCNc1ccc(COC(=O)OC)c2sc3ccccc3c(=O)c12`, the Control with Schistosoma mansoni [10] is 80%; in the experiment with Schistosoma mansoni [12] it was 6%; in the experiment on Schistosoma mansoni [16], 28%; with Schistosoma mansoni [17], 32%. Moreover, the T/C is on record as 118% in the experiment on Mus musculus [11], 124% in the experiment with Mus musculus [13], 124% in the experiment on Mus musculus [14] and 122% in the experiment on Mus musculus [18]. Further, the Effect with Schistosoma mansoni [1] was 7 days and 6 days; with Schistosoma mansoni [15], 13 days and 6 days.
